We go through 3 compounds from ChEMBL document CHEMBL1121534, “Synthesis and biological activity of 5-(4-chlorobenzoyl)-4-(hydroxymethyl)-1-methyl-1H-pyrrole-2-acetic acid, a major metabolite of zomepirac sodium” (J Med Chem, 1980).

The species named for one assay is Homo sapiens. Put plainly: Tested for in vitro inhibition of collagen-induced aggregation of human platelets. The assay is classed as functional.
Assay [1] has as its system Rattus norvegicus. As to the kind of experiment: Tested for analgesic activity in acetylcholine-induced body constriction assay by peroral administration. The assay is classed as functional. Particulars: po.
Assay [2] is filed under the species Rattus norvegicus. As to the kind of experiment: Tested for effective dose in rat adjuvant-induced polyarthritis (AA) test in II phase. It is filed as functional.
The species named for assay [3] is Rattus norvegicus. As to the kind of experiment: Tested for effective dose in rat adjuvant-induced polyarthritis (AA) test in III phase. It is filed as functional.
Assay [4] deals with Rattus norvegicus. As to the kind of experiment: Tested for ulcerogenic activity by peroral administration in rat. It is filed as functional. A digest of the protocol: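 Rats were given the compound by mouth at doses up to 100 mg/kg, and ulcerogenic activity was assessed.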
Assay [5] concerns Rattus norvegicus. Put plainly: Tested for analgesic activity in acetylcholine-induced body constriction assay. Not Active (NA) upto 100 mg/kg peroral dose. The arrangement: dose 100 mg/kg. It is filed as functional, organism-based.
Assay [6] concerns Rattus norvegicus. As to the kind of experiment: Tested for effective dose in rat adjuvant-induced polyarthritis (AA) test in II phase. Not Active (NA) up to 125 mg/kg peroral dose. The arrangement: dose 125 mg/kg. It is filed as functional, organism-based.
Assay [7] deals with Rattus norvegicus. Put plainly: Tested for effective dose in rat adjuvant-induced polyarthritis (AA) test in III phase. Not Active (NA) up to 125 mg/kg peroral dose. It is filed as functional, organism-based. Set-up: dose 125 mg/kg.

Calls of active or inactive are those of the source. The rule behind the calls is not given here.

Regarding `Cc1cc(CC(=O)[O-])n(C)c1C(=O)c1ccc(Cl)cc1.O.O.[Na+]` [ZOMEPIRAC SODIUM], the IC50 in the assay listed under Homo sapiens came to 1.63 µM. For the same compound, the median effective dose (ED50) with Rattus norvegicus [1] was 0.72 mg/kg; in the assay filed under Rattus norvegicus [2], 0.72 mg/kg; in the assay filed under Rattus norvegicus [3], 5.67 mg/kg. The UD50 in the assay with Rattus norvegicus [4] is 13.9 mg/kg.
As to `Cn1c(CC(=O)O)cc(CO)c1C(=O)c1ccc(Cl)cc1`, half-maximal inhibition in the assay filed under Homo sapiens (IC50) was put at 529 µM. Besides, the ED50 entry in the assay on Rattus norvegicus [5], in the assay on Rattus norvegicus [6] and with Rattus norvegicus [7] was “inactive” in each case.
`COc1ccc2c(c1)c(CC(=O)O)c(C)n2C(=O)c1ccc(Cl)cc1` [INDOMETHACIN] displayed an IC50 in the assay listed under Homo sapiens of 1.8 µM.

One may read the IC50 as the point on the concentration scale where inhibition reaches its midpoint. A lower IC50 goes with inhibition by little substance. For orientation: ED50 means the dose that gives a 50% effect, or the effect in half of the subjects.
